Consider 25 compounds from ChEMBL document CHEMBL4837207, “Discovery of pyrrolo[2,3-d]pyrimidine derivatives as potent Axl inhibitors: Design, synthesis and biological evaluation” (Eur J Med Chem, 2021).

Where only a bound is given, the exact number is not on record here.

For data set [1], the target named is Hepatocyte growth factor receptor (Homo sapiens, UniProt P08581). Description: Inhibition of c-MET (unknown origin) by ELISA. On the technique in general: An ELISA detects its analyte on a solid surface through an enzyme-linked reagent.
In data set [2] the target is T1, Tyrosine-protein kinase receptor UFO (Homo sapiens, UniProt P30530).
T1 sequence (P30530 whole entry): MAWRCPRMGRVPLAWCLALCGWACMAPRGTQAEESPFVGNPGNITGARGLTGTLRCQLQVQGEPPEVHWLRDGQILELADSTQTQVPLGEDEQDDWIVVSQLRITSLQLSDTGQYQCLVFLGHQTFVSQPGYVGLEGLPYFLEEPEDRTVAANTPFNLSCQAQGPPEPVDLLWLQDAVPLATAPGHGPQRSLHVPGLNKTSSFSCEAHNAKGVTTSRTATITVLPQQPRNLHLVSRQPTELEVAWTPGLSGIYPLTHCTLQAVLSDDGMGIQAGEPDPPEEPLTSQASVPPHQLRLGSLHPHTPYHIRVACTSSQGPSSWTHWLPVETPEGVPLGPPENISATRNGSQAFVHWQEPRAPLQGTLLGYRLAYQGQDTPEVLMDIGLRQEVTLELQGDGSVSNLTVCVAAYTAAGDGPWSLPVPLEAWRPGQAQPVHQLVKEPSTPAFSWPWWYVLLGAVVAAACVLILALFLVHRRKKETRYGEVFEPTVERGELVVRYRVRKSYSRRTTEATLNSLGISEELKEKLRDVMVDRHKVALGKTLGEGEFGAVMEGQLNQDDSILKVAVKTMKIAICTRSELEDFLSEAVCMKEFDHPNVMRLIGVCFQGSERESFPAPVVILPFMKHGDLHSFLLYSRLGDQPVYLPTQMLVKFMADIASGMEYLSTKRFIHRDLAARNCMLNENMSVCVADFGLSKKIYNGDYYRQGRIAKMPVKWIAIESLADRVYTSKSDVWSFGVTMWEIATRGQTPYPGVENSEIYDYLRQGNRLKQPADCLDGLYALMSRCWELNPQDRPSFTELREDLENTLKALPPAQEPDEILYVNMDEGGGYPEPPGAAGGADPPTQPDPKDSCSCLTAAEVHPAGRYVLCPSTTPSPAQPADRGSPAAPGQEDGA
Description: Inhibition of AXL (unknown origin) by ELISA.

The test system of another data set is MKN-45. Description: Antiproliferative activity against human MKN-45 cells incubated for 72 hrs. As to conditions: MKN-45, 72 h. In kind it is functional, cell-based. A digest of the protocol: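 MKN-45 cells (MET-amplified gastric carcinoma) grown in the supplier-recommended medium and serum, seeded at low density and treated the next day across a concentration range for 72 h. Proliferation read by SRB or CCK-8. IC50 obtained from a four-parameter concentration-response fit; mean ± SD of two independent assays.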

For another data set, the system named is BaF3. The experiment in a line: Antiproliferative activity against mouse BaF3 stably expressing human TEL-AXL incubated for 72 hrs. In kind it is functional, cell-based. To be noted: BaF3, 72 h.
The nature of data set [3]: Tmax in Sprague-Dawley rat at 3 mg/kg, po via gavage measured up to 24 hrs by LC-MS analysis. To be noted: in vivo. In kind it is ADME, organism-based. In short, it runs like this:
(§1)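 Male Sprague-Dawley rats (n = 3) dosed once by oral gavage at 3 mg/kg as a solution in 5% DMSO/95% (0.5% CMC-Na). Blood sampled at 0.25, 0.5, 1, 2, 4, 6, 8 and 24 h, kept on wet ice, serum separated by centrifugation and stored at -20 °C. Serum levels measured by LC-MS/MS; parameters reported as means.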

Data set [4] can be described thus: AUC (0 to infinity) in Sprague-Dawley rat at 3 mg/kg, po via gavage measured up to 24 hrs by LC-MS analysis. To be noted: in vivo. It counts as ADME, organism-based. Set-up: route oral, dose 3 mg/kg, time <=24. A digest of the protocol: as §1
Data set [5] can be described thus: Half life in Sprague-Dawley rat at 3 mg/kg, po via gavage measured up to 24 hrs by LC-MS analysis. It counts as ADME, organism-based. As to conditions: in vivo. A digest of the protocol: as §1
The nature of data set [6]: Cmax in Sprague-Dawley rat at 3 mg/kg, po via gavage measured up to 24 hrs by LC-MS analysis. It counts as ADME, organism-based. Set-up: route oral, dose 3 mg/kg, time <=24. To be noted: in vivo. In short, it runs like this: as §1

Chain of Hepatocyte growth factor receptor (P08581 whole entry): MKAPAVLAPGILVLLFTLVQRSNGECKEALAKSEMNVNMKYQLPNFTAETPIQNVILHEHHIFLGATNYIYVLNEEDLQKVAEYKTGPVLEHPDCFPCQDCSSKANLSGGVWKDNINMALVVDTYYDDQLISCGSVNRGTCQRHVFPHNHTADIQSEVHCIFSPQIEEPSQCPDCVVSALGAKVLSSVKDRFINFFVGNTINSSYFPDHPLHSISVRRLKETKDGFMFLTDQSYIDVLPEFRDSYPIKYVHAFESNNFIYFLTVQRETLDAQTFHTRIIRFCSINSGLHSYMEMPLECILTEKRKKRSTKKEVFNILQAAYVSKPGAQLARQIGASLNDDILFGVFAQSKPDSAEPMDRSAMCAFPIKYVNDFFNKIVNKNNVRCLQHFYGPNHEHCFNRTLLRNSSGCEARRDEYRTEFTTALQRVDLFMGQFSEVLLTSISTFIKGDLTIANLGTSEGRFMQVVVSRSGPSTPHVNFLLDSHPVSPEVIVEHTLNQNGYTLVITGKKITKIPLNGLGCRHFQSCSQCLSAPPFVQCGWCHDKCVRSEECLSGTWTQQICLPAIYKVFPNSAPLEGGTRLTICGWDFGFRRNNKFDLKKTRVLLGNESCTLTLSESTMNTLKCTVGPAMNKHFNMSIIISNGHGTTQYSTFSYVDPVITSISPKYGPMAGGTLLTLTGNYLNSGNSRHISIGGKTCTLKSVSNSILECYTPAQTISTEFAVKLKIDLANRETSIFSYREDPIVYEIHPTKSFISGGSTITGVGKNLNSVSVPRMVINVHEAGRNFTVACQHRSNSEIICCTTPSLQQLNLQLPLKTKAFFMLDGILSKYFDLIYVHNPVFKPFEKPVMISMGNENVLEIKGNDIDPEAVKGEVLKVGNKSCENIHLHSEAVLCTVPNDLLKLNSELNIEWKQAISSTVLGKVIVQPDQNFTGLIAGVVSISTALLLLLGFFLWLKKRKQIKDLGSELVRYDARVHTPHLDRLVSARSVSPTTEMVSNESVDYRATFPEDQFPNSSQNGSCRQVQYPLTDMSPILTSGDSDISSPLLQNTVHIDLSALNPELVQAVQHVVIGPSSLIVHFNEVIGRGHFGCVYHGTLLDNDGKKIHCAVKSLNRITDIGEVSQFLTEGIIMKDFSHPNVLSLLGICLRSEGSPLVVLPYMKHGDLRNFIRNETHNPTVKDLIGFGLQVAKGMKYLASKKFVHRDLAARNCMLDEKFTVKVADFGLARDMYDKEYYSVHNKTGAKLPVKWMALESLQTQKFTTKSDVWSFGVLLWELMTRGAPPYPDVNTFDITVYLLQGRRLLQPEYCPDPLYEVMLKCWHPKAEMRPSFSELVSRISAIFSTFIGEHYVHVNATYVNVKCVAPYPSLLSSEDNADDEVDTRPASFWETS

As a reminder, the IC50 is the point on the concentration scale where inhibition reaches its midpoint. A lower IC50 goes with higher potency. With `CC(C)n1cc(C(=O)Nc2ccc(-c3cn(C)c4ncnc(N)c34)cc2)c(=O)c(-c2ccc(F)cc2)c1`, the half-inhibitory concentration (IC50) is 18.4 nM in data set [1], 0.4 nM in data set [2], 85.3 nM with MKN-45 and less than 1 nM in the data set on BaF3.

Consider `Cn1cc(-c2ccc(NC(=O)c3cn(CC4CCOCC4)cc(-c4ccccc4)c3=O)cc2)c2c(N)ncnc21`, for which the IC50 was 20.6 nM in data set [1], 1 nM in data set [2], 318 nM in the data set with MKN-45 and less than 1 nM with BaF3.

For the compound `Cn1cc(-c2ccc(NC(=O)c3cn(C4CCOCC4)cc(-c4ccc(F)cc4)c3=O)cc2)c2c(N)ncnc21`, the results for the IC50 in data set [1] and in data set [2] were 13.1 nM and 1.1 nM, respectively.

For `Nc1ncnc2c1c(-c1ccc(NC(=O)c3cn(CC4CCOCC4)cc(-c4ccc(F)cc4)c3=O)cc1)cn2CCN1CCOCC1`, the IC50 was determined as 17 nM in data set [1] and 2.7 nM in data set [2].

In the case of `CN(C)C(=O)Cn1cc(C(=O)Nc2ccc(-c3cn(C)c4ncnc(N)c34)cc2)c(=O)c(-c2ccc(F)cc2)c1`, the IC50 was 18.4 nM in data set [1], 0.5 nM in data set [2], more than 1000 nM in the data set with MKN-45 and more than 100 nM in the data set with BaF3.

In the case of `Cn1cc(-c2ccc(NC(=O)c3cn(CC4CCCO4)cc(-c4ccc(F)cc4)c3=O)cc2)c2c(N)ncnc21` (configuration not stated), the IC50 came out at 3.1 nM in data set [1] and 1.2 nM in data set [2].

`Nc1ncnc2[nH]cc(-c3ccc(NC(=O)c4cn(CC5CCOCC5)cc(-c5ccc(F)cc5)c4=O)cc3)c12`: the IC50 in data set [1] is 4.4 nM; in data set [2], 0.2 nM; in the data set on MKN-45, 77.9 nM; with BaF3, less than 1 nM.

Regarding `CCCn1cc(-c2ccc(NC(=O)c3cn(CC4CCOCC4)cc(-c4ccc(F)cc4)c3=O)cc2)c2c(N)ncnc21`, the IC50 in data set [1] is 5.1 nM; in data set [2], 1.8 nM.

`Cn1cc(-c2ccc(NC(=O)c3cn(CC4CCOCC4)cc(-c4ccc(F)cc4)c3=O)c(Cl)c2)c2c(N)ncnc21`: the figures for the IC50 in data set [1] and in data set [2] were 40.5 nM and 3.7 nM, respectively.

For the compound `Cn1cc(-c2cc(F)c(NC(=O)c3cn(CC4CCOCC4)cc(-c4ccc(F)cc4)c3=O)cc2F)c2c(N)ncnc21`, the IC50 in data set [1] is 3.3 nM; in data set [2], 0.5 nM; in the data set on MKN-45 it was 53.7 nM; in the data set with BaF3, less than 1 nM.

In the case of `Cn1cc(-c2ccc(NC(=O)c3cn(CC4CCOCC4)cc(-c4ccc(F)cc4)c3=O)cc2)c2c(N)ncnc21`, the IC50 was 7.1 nM in data set [1], 0.1 nM in data set [2], 248 nM with MKN-45 and less than 1 nM in the data set with BaF3.

On to `Cn1cc(C(=O)Nc2ccc(-c3cn(C)c4ncnc(N)c34)cc2)c(=O)c(-c2ccc(F)cc2)c1`, for which the IC50 was determined as 24.5 nM in data set [1] and 5 nM in data set [2].

Regarding `Cn1cc(-c2ccc(NC(=O)c3cn(CC4CCOCC4)cc(-c4cccc(F)c4)c3=O)cc2)c2c(N)ncnc21`, the IC50 in data set [1] stood at 95.4 nM; in data set [2], 3 nM.

Regarding `CN(C)CCn1cc(-c2ccc(NC(=O)c3cn(CC4CCOCC4)cc(-c4ccc(F)cc4)c3=O)cc2)c2c(N)ncnc21`, the IC50 in data set [1] worked out at 215 nM; in data set [2], 2.8 nM.

Consider `Cc1nc(N)c2c(-c3ccc(NC(=O)c4cn(CC5CCOCC5)cc(-c5ccc(F)cc5)c4=O)cc3)cn(C)c2n1`, for which the IC50 in data set [1] was found to be 159 nM; in data set [2], 5.1 nM.

`C[C@@H](Oc1cc(-c2cnn(C3CCNCC3)c2)cnc1N)c1c(Cl)ccc(F)c1Cl` [CRIZOTINIB] displayed an IC50 in the data set with MKN-45 of 15 nM.

Broadly, the Tmax is the time at which the peak concentration occurs. Usually AUC(0-inf) stands for the area under the concentration-time curve extrapolated to infinity. One may read the half-life as the time in which the quantity being followed falls by half. Higher therefore signals slow decline. The term Cmax denotes the peak of the concentration-time curve. Take `Nc1ncnc2[nH]cc(-c3cc(F)c(NC(=O)c4cn(CC5CCOCC5)cc(-c5ccc(F)cc5)c4=O)cc3F)c12`: the IC50 in data set [1] is 1.7 nM; in data set [2], 0.4 nM; with MKN-45, 29.8 nM; in the data set with BaF3 it was less than 1 nM. The Tmax in data set [3] was found to be 0.83 h. The compound further returned an AUC(0-inf) in data set [4] of 0.385 µg·h/mL. The same compound gave a half-life in data set [5] of 1.37 h. This compound also had a Cmax in data set [6] of 0.33 µg/mL.

On to `Cn1cc(-c2ccc(NC(=O)c3cn(CC4CCOCC4)cc(-c4ccc(C(F)(F)F)cc4)c3=O)cc2)c2c(N)ncnc21`, for which the IC50 in data set [1] was 33.1 nM; in data set [2], 0.4 nM; in the data set with MKN-45 it was 826 nM; with BaF3 it was less than 1 nM.

`Cn1cc(-c2ccc(NC(=O)c3cn(CC4CCOCC4)cc(-c4ccc(Cl)cc4)c3=O)cc2)c2c(N)ncnc21`: the IC50 in data set [1] is 12.3 nM; in data set [2], 0.2 nM; in the data set with MKN-45 it was 347 nM; in the data set with BaF3, less than 1 nM.

Take `Cn1cc(-c2ccc(NC(=O)c3cn(CC4CCOCC4)cc(-c4ccc(F)cc4)c3=O)c(F)c2)c2c(N)ncnc21`: the IC50 in data set [1] is 7.3 nM; in data set [2], 0.2 nM; in the data set with MKN-45, 210 nM; with BaF3 it was less than 1 nM.

Take `COCCCn1cc(C(=O)Nc2ccc(-c3cn(C)c4ncnc(N)c34)cc2)c(=O)c(-c2ccc(F)cc2)c1`: the IC50 is 16.7 nM in data set [1] and more than 10 nM in data set [2].

With `Cc1cc(-c2cn(C)c3ncnc(N)c23)ccc1NC(=O)c1cn(CC2CCOCC2)cc(-c2ccc(F)cc2)c1=O`, the IC50 worked out at 33.8 nM in data set [1] and 4 nM in data set [2].

Regarding `Cn1cc(-c2ccc(NC(=O)c3cn(CC4CCOCC4)cc(-c4ccc(F)cc4F)c3=O)cc2)c2c(N)ncnc21`, the IC50 is 19.8 nM in data set [1], 0.8 nM in data set [2], 501 nM in the data set with MKN-45 and less than 1 nM in the data set with BaF3.

On to `Cn1cc(-c2ccc(NC(=O)c3cn(CC4CCCCC4)cc(-c4ccc(F)cc4)c3=O)cc2)c2c(N)ncnc21`, for which the IC50 in data set [1] was 4.8 nM; in data set [2], 2.3 nM.

Regarding `Cn1cc(-c2ccc(NC(=O)c3cn(CC4CCOCC4)cc(-c4ccc(F)cc4)c3=O)cc2F)c2c(N)ncnc21`, the half-inhibitory concentration (IC50) was 2.4 nM in data set [1], 0.8 nM in data set [2], 93.7 nM in the data set with MKN-45 and less than 1 nM with BaF3.
